Data on one compound can be found in ChEMBL document CHEMBL1938334, “Quinoline tricyclic derivatives. Design, synthesis and evaluation of the antiviral activity of three new classes of RNA-dependent RNA polymerase inhibitors” (Bioorg Med Chem, 2011).

The EC50 is the midpoint of the concentration-response curve. Usually CC50 stands for the concentration at which the toxic effect on the cells reaches its halfway point.

In data set [1] the test system is Human immunodeficiency virus 1. In words: Antiviral activity against HIV1 3B infected in human MT4 cells assessed as inhibition of virus-induced cytopathogenicity after 4 days by MTT assay. It counts as functional, organism-based. The conditions noted are these: Human immunodeficiency virus 1, 3B, MT4, 96 h. The method, boiled down: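 MT-4 cells (1×10^4 per well) were infected with HIV-1 IIIB at 100 CCID50, m.o.i. 0.01, together with serial compound dilutions. Viability was read by MTT after 4 days at 37 °C. EC50 was taken by linear regression versus untreated controls. Mean of three determinations.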

The subject of another data set is WIL2-NS. Briefly: Cytotoxicity against human WIL2-NS cells after 96 hrs by MTT assay. The data set is classed as functional. The method, boiled down:
(§1)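 Cells were seeded at 1×10^5 cells/mL: leukaemia/lymphoma lines in RPMI-1640, solid tumour and fibroblast lines in specific media, all with 10% FCS. Serial compound dilutions were applied for 96 h at 37 °C, 5% CO2, under conditions allowing controls at least three rounds of multiplication. Viability was read by MTT. CC50 by linear regression. Mean of three determinations.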
A general note: Tetrazolium dyes change colour on reduction, which living cells bring about.

A further data set has as its system Coxsackievirus B5. Briefly: Antiviral activity against Human coxsackievirus B5 Ohio-1 infected in african green monkey Vero 76 cells assessed as reduction of virus-induced plaque formation after 3 days using crystal violet staining. It counts as functional, organism-based. The settings on record: Enterovirus B, Ohio-1, Vero, 72 h.
The nature of data set [2]: Cytotoxicity against human CRL7065 cells after 96 hrs by MTT assay. It counts as cell-based, CRL-7065. The method, boiled down: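 Foreskin fibroblasts seeded at 1×10^5 cells/mL in specific medium with 10% FCS and antibiotics; serial compound dilutions, 37 °C, 5% CO2, 96 h, under conditions allowing untreated controls at least three rounds of multiplication. MTT read-out; concentration reducing proliferation by 50% by linear regression versus untreated controls; three independent determinations.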

A short description of data set [3]: Antiviral activity against Vaccinia virus Lister Elstree infected in african green monkey Vero 76 cells assessed as reduction of virus-induced plaque formation after 3 days using crystal violet staining. The data set is classed as functional, cell-based. The settings on record: 72 h.
The test system of a further data set is CCRF-CEM. Briefly: Cytotoxicity against human CCRF-CEM cells after 96 hrs by MTT assay. The data set is classed as functional. Put shortly: as §1
The test system of a further data set is Poliovirus 1. Briefly: Antiviral activity against Human poliovirus 1 strain Sabin Chat infected in african green monkey Vero 76 cells assessed as virus-induced reduction of plaque formation after 2 days using crystal violet staining. The data set is classed as functional, cell-based. The settings on record: Enterovirus C, 48 h.
Data set [4] is described as follows: Cytotoxicity against human MRC5 cells after 96 hrs by MTT assay. The data set is classed as cell-based. Put shortly: as §1
The nature of data set [5]: Selectivity index, […] for human GS4.1 cells. Put shortly:
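Both values come from GS4.1 replicon cells treated 72 h with two-fold serial dilutions (top 75 μM). EC50 was from NS4A ELISA with a four-parameter sigmoidal fit. CC50 was from a tetrazolium-based Aqueous One cell proliferation readout.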

Consider `O=[N+]([O-])c1ccc(-c2nc3cc4cccnc4c(Cl)c3[nH]2)cc1`, for which the EC50 (in data set [1]; in the data set on Coxsackievirus B5; in [3]; with Poliovirus 1) was more than 100 µM each time. The values for the half-maximal cytotoxic concentration (CC50) in the data set on WIL2-NS and in the data set on CCRF-CEM were more than 100 µM and 49 µM, respectively. The CC50 at 96 h in data set [2] and in [4] was more than 100 µM each time. Also, the “Selectivity Index” value in [5] is 4.
